Reference: ChEMBL document CHEMBL4346670, “Discovery of Novel Janus Kinase (JAK) and Histone Deacetylase (HDAC) Dual Inhibitors for the Treatment of Hematological Malignancies” (J Med Chem, 2019)
pIC50: −log10 of the molar value. Calls of active or inactive are those of the source. No cut-off for these calls is given here.

How the values were obtained:
[1] = system: HEL; assay: Induction of apoptosis in HEL cells assessed as late apoptotic cells at 1 uM after 24 hrs by Annexin-V/propidium iodide staining-based flow cytometric analysis (reference value: 0.023%); assay type: functional, Homo sapiens
[2] = system: K562; assay: Induction of apoptosis in human K562 cells assessed as viable cells at 1 uM after 24 hrs by Annexin-V/propidium iodide staining-based flow cytometric analysis (reference value: 85.7%); assay type: functional
[3] = biological target: T1, Janus Kinase (JAK) (Homo sapiens) (UniProt P52333+P23458+O60674+P29597); assay: Inhibition of JAK in human MDA-MB-231 cells assessed as downregulation of p-STAT3-Tyr705 level at 5 uM after 12 hrs by Western blot analysis
[4] = system: HEL; assay: Induction of apoptosis in HEL cells assessed as early apoptotic cells at 1 uM after 24 hrs by Annexin-V/propidium iodide staining-based flow cytometric analysis (reference value: 12.5%); assay type: functional, Homo sapiens
[5] = Toxicity in BALB/c nu mouse xenografted with HEL cells assessed as injury to internal organs at 60 mg/kg/day, ip administered for 16 days and measured post-last dose in presence of ruxolitinib; assay type: organism-based; details: in vivo, 384 h
[6] = system: MOLT-4; assay: Antiproliferative activity against human MOLT4 cells assessed as reduction in cell viability after 48 hrs by MTT assay; assay type: functional, cell-based; details: MOLT-4, 48 h
Outline: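 Cells kept in RPMI1640 with 10% FBS at 37 °C, 5% CO2. Seeded and grown for 12 h, then exposed to a range of compound concentrations for 48 h. 0.5% MTT added for 4 h, formazan dissolved in DMSO, absorbance read at 570 nm.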

[7] = Toxicity in BALB/c nu mouse xenografted with HEL cells assessed as change in body weight at 60 mg/kg/day, ip administered for 16 days and measured every day during compound dosing in presence of ruxolitinib; assay type: organism-based; details: in vivo, 384 h
[8] = biological target: T1, Janus Kinase (JAK) (Homo sapiens); assay: Inhibition of JAK in human MDA-MB-231 cells assessed as decrease in upregulation of p-STAT3-Tyr705 level at 5 uM after 12 hrs in presence of ruxolitinib by Western blot analysis; assay type: cell-based
Outline: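 MDA-MB-231 cells treated with compound or DMSO for 12 h, then lysed in SDS buffer and cleared by centrifugation. Lysate resolved by SDS-PAGE and transferred to nitrocellulose. Immunoblotted for p-STAT3 (Tyr705), total STAT3, acetyl-α-tubulin and acetyl-histone H3, with GAPDH as loading control. Detection by enhanced chemiluminescence.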

[9] = system: K562; assay: Induction of apoptosis in human K562 cells assessed as early apoptotic cells at 1 uM after 24 hrs by Annexin-V/propidium iodide staining-based flow cytometric analysis (reference value: 7.55%); assay type: functional
[10] = system: K562; assay: Induction of apoptosis in human K562 cells assessed as late apoptotic cells at 1 uM after 24 hrs by Annexin-V/propidium iodide staining-based flow cytometric analysis (reference value: 5.87%); assay type: functional
[11] = system: HEL; assay: Induction of apoptosis in HEL cells assessed as necrotic apoptotic cells at 1 uM after 24 hrs by Annexin-V/propidium iodide staining-based flow cytometric analysis (reference value: 0.011%); assay type: functional, Homo sapiens
[12] = Drug level in BALB/c nu mouse xenografted with HEL cells at 100 mg/kg/day, ip administered for 5 days and measured after 0.5 to 4 hrs by LC-MS/MS analysis; assay type: ADME, organism-based; details: in vivo
Outline: (§1)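 HEL-xenografted male BALB/c-nu mice dosed IP at 100 mg/kg/day for 5 days. Sacrificed 0.5, 1.0 and 4.0 h after the last dose. Plasma separated and stored at -80 °C. Tumors homogenized in normal saline (5:1 v/w) and sonicated. Samples deproteinized with methanol containing internal standard, centrifuged, diluted in methanol/acetonitrile and recentrifuged.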

[13] = system: HEL; assay: Induction of apoptosis in HEL cells assessed as viable cells at 1 uM after 24 hrs by Annexin-V/propidium iodide staining-based flow cytometric analysis (reference value: 87.5%); assay type: functional, Homo sapiens
[14] = biological target: Tyrosine-protein kinase JAK2 (Homo sapiens, UniProt O60674); assay: Inhibition of recombinant human JAK2 at 10 uM using Ulight-CAGAGAIETDKEYYTVKD as substrate measured after 60 mins by LANCE assay
[15] = system: K562; assay: Induction of apoptosis in human K562 cells assessed as necrotic apoptotic cells at 1 uM after 24 hrs by Annexin-V/propidium iodide staining-based flow cytometric analysis (reference value: 0.827%); assay type: functional
[16] = system: HEL; assay: Synergistic antiproliferative activity against HEL cells harboring JAK2 V617F mutant assessed as reduction in cell viability after 48 hrs in presence of SAHA by MTT assay; assay type: functional, cell-based; details: Homo sapiens
[17] = Toxicity in BALB/c nu mouse xenografted with HEL cells assessed as change in body weight at 70 mg/kg/day, ip administered for 16 days and measured every day during compound dosing in presence of SAHA; assay type: organism-based; details: in vivo, 384 h
[18] = biological target: Histone deacetylase 2 (Homo sapiens, UniProt Q92769); details: A549, at 80 to 400 nM
[19] = Drug level in tumor of BALB/c nu mouse xenografted with HEL cells at 100 mg/kg/day, ip administered for 5 days and measured 1 hr post-last dose by LC-MS/MS analysis; assay type: ADME, organism-based, Neoplasm; details: in vivo; outline: as §1
[20] = biological target: T2, Protein deacetylase HDAC6 (Homo sapiens, UniProt Q9UBN7); assay: Inhibition of recombinant human HDAC6 using p53 (379 to 382 residues) derived fluorogenic peptide RHKKAc as substrate
T2 sequence (Q9UBN7 whole entry): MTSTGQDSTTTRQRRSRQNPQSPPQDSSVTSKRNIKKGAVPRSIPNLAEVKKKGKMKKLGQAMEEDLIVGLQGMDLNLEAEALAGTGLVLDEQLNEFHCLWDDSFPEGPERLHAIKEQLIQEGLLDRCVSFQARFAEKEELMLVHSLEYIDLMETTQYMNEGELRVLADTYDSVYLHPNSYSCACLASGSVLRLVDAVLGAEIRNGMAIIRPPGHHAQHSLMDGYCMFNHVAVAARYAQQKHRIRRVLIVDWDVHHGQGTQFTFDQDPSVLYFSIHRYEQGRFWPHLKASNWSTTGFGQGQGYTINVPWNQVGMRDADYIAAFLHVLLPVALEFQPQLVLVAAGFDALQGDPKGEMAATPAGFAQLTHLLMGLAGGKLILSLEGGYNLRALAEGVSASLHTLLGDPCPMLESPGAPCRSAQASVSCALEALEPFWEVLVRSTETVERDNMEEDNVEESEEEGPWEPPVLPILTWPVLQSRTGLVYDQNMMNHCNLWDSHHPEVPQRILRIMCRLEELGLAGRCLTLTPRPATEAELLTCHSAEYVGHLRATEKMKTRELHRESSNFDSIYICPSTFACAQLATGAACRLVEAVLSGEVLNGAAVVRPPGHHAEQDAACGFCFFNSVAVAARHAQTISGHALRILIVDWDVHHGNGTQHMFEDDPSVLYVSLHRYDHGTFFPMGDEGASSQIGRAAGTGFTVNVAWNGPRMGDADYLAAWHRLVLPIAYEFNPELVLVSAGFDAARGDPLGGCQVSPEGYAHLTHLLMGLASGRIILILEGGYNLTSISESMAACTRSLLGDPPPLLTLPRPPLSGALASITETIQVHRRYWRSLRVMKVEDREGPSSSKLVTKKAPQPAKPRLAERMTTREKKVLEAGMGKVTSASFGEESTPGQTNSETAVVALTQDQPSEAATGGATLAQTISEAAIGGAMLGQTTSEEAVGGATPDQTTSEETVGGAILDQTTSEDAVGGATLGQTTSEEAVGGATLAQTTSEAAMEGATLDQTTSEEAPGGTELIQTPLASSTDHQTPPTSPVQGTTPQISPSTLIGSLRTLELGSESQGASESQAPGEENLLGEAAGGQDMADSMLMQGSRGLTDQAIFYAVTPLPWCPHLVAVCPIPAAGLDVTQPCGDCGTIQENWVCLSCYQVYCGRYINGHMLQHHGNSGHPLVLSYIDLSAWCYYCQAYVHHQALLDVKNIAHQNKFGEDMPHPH

[21] = Toxicity in BALB/c nu mouse xenografted with HEL cells assessed as injury to internal organs at 70 mg/kg/day, ip administered for 16 days and measured post-last dose in presence of SAHA; assay type: organism-based; details: in vivo, 384 h
[22] = system: HEL; assay: Antitumor activity against HEL cells xenografted in BALB/c nu mouse assessed as reduction in tumor volume at 100 mg/kg/day, ip administered for 16 days and measured every 3 days during compound dosing by caliper method relative to control; assay type: functional, Homo sapiens; details: read-out: TGI
[23] = system: K562; assay: Synergistic antiproliferative activity against human K562 cells assessed as combination index after 48 hrs in presence of SAHA by MTT assay; assay type: functional
[24] = system: HEL; assay: Antitumor activity against HEL cells xenografted in BALB/c nu mouse assessed as tumor growth inhibition at 70 mg/kg/day, ip administered for 16 days and measured every 3 days during compound dosing in presence of SAHA by caliper method relative to control; assay type: functional, Homo sapiens; details: read-out: TGI
Outline: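 Male BALB/c-nu mice (5-6 weeks) inoculated subcutaneously in the right flank with 1 × 10^7 HEL cells. Randomized at day 10 (6 per group). Dosed IP daily for 16 days; controls received PBS with 5% DMSO. Tumors measured by caliper every three days (V = ab²/2) and body weight monitored. TGI calculated from final tumor weights versus control.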

[25] = system: K562; assay: Synergistic antiproliferative activity against human K562 cells assessed as reduction in cell viability after 48 hrs in presence of SAHA by MTT assay; assay type: functional, cell-based; details: K562, 48 h
[26] = system: HEL; assay: Synergistic antiproliferative activity against HEL cells harboring JAK2 V617F mutant assessed as combination index after 48 hrs in presence of SAHA by MTT assay; assay type: functional, Homo sapiens
[27] = system: K562; assay: Antiproliferative activity against human K562 cells assessed as reduction in cell viability after 48 hrs by MTT assay; assay type: functional, cell-based; details: K562, 48 h
[28] = system: Jurkat; assay: Antiproliferative activity against human Jurkat cells assessed as reduction in cell viability after 48 hrs by MTT assay; assay type: functional, cell-based
[29] = system: HEL; assay: Antiproliferative activity against HEL cells harboring JAK2 V617F mutant assessed as reduction in cell viability after 48 hrs by MTT assay; assay type: functional, cell-based; details: Homo sapiens

Histone deacetylase 2, sequence (Q92769 whole entry): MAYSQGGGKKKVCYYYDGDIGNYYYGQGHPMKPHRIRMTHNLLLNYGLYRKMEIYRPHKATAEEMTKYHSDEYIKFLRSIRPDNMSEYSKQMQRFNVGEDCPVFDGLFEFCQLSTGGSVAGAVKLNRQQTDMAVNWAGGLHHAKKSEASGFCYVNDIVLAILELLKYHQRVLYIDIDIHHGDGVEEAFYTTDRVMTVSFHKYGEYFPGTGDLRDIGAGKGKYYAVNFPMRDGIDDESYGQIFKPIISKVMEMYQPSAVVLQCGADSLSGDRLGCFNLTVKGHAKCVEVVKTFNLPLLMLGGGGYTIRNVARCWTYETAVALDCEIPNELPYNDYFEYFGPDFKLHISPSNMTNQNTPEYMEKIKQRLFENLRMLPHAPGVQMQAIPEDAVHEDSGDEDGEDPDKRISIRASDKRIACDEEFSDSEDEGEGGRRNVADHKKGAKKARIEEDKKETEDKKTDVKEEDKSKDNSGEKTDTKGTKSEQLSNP
Tyrosine-protein kinase JAK2, sequence (O60674 whole entry): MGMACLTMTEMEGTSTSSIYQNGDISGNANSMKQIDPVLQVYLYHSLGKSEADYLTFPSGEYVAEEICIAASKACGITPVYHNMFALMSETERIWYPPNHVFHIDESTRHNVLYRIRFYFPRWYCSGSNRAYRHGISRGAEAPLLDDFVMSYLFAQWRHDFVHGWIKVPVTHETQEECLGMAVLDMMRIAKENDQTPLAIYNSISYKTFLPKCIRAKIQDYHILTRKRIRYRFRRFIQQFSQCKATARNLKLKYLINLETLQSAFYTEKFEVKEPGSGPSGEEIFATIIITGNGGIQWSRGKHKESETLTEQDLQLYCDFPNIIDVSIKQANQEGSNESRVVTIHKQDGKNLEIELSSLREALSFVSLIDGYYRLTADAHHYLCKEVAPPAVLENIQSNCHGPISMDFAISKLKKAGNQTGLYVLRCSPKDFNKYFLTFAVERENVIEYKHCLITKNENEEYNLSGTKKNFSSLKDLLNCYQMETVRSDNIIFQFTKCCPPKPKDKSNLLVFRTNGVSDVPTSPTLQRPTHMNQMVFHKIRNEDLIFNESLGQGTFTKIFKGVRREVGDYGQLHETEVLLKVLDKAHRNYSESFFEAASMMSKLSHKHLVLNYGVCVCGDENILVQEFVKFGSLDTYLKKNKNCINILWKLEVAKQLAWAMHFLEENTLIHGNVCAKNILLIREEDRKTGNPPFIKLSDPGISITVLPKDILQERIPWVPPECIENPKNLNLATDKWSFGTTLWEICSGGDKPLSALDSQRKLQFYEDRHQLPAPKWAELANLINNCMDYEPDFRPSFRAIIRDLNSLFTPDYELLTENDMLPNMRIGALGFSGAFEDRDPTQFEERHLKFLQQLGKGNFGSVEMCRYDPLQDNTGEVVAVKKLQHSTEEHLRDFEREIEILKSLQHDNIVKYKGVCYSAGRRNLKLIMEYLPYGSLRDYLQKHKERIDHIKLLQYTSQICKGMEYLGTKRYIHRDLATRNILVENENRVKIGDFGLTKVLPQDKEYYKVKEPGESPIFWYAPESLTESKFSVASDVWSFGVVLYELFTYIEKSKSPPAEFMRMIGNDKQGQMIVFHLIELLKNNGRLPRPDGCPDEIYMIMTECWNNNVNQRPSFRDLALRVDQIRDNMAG

For `O=C(CCCCCCC(=O)Nc1ccccc1)NO` [VORINOSTAT], the Activity [1] was 44.6%, the Activity [2] was 67.6% and the Activity [3] was “Active”. For the same compound, the Activity [4] was 21.3%, the Activity [5] was “Non-Toxic” and the pIC50 [6] was 6.40. For the same compound, the Activity [7] was “Non-Toxic”, the inhibition [8] was “Active” and the Activity [9] was 14.5%. The Activity [10] was 17.3%, the Activity [11] was 2% and the Drug uptake [12] was “Active”. The Activity [13] was 32.1%, the inhibition [14] was “inactive” and the Activity [15] was 0.73%.
For `N#CC[C@H](C1CCCC1)n1cc(-c2ncnc3[nH]ccc23)cn1` [RUXOLITINIB], the pIC50 [16] was 6.52, the Activity [17] was “Non-Toxic” and the Activity [1] was 11.7%. The inhibition [18] was “Active”, the viability at 1 µM ([2]; Homo sapiens, K562, 24 h, read-out: Activity) was 75.2% and the Activity [4] was 8.08%. For the same compound, the Drug uptake [19] was “Active”, the pIC50 [6] was 4.80 and the pIC50 [20] was 7.82. For the same compound, the Activity [21] was “Non-Toxic”, the inhibition in vivo at 100 mg/kg/day [22] was 27% and the CI [23] was 0.97. For the same compound, the inhibition in vivo at 70 mg/kg/day [24] was 57%, the Activity [9] was 9.22% and the Activity [10] was 15.3%. The pIC50 [25] was 5.99, the Activity [11] was 0.85% and the CI [26] was 0.48. The viability at 1 µM ([13]; Homo sapiens, HEL, 24 h, read-out: Activity) was 79.4%, the pIC50 [27] was 4.63 and the pIC50 [28] was < 5.30. For the same compound, the pIC50 [29] was 4.73 and the Activity [15] was 0.248%.
